Laboratory results as given in ChEMBL document CHEMBL3758153, “Identification of novel cyclic lipopeptides from a positional scanning combinatorial library with enhanced antibacterial and antibiofilm activities” (Eur J Med Chem, 2016).
The source made the active and inactive calls. The rule behind the calls is not given here. Where a SMILES comes first, the peptide text is derived from it. Bridges are numbered along the chain shown (N, C = ends). [ ]: non-standard residue; d: D form. The star is where a group is joined. Dodecanoyl(12-guanidino) = N=C(N)NCCCCCCCCCCCC(=O)*; d(aThr) = C[C@@H](O)[C@@H](N)C(=O)O

Assays:
[1] = tested on: Staphylococcus aureus; experiment: Antibacterial activity against methicillin-resistant Staphylococcus aureus CBD-635 at 50 ug/mL; format: functional, organism-based
Procedure, shortened: (§1)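 CLSI microbroth dilution in undiluted Müller–Hinton broth; peptides dissolved in DMSO and diluted in medium to 1% DMSO (v/v) final. Each agent tested at a fixed concentration against the ESKAPE clinical isolate. Controls: medium alone, inoculum without drug, and inoculum with methicillin, vancomycin, nisin, colistin or bacitracin. Run in triplicate.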

[2] = tested on: Staphylococcus aureus; experiment: Ratio of MIC for methicillin-resistant Staphylococcus aureus CBD-635 after 8 serial passages to MIC for methicillin-resistant Staphylococcus aureus CBD-635 after 1st serial passage; format: functional
Procedure, shortened: (§2)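 Serial passage: exponential-phase cultures in MHB at about 10^6 CFU/mL final, started at ½ MIC of agent, incubated overnight at 37°C. An aliquot was moved each step to a 2-fold higher concentration, for 8 passages. MIC was determined at each step by broth microdilution. Vancomycin and ciprofloxacin were comparators. Three independent experiments.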

[3] = tested on: Staphylococcus aureus; experiment: Antibacterial activity against methicillin-resistant Staphylococcus aureus CBD-635 at 25 ug/mL; format: functional, organism-based; procedure, shortened: as §1
[4] = tested on: Pseudomonas aeruginosa; experiment: Ratio of MIC for Pseudomonas aeruginosa USF-1423 after 8 serial passages to MIC for Pseudomonas aeruginosa USF-1423 after 1st serial passage; format: functional; procedure, shortened: as §2
[5] = tested on: Staphylococcus aureus; experiment: Antibacterial activity against methicillin-resistant Staphylococcus aureus CBD-635 at 10 ug/mL; format: functional, organism-based; procedure, shortened: as §1
[6] = tested on: Staphylococcus aureus; experiment: Antibacterial activity against methicillin-resistant Staphylococcus aureus CBD-635 at 5 ug/mL; format: functional, organism-based; procedure, shortened: as §1
[7] = tested on: Staphylococcus aureus; experiment: Antibacterial activity against methicillin-resistant Staphylococcus aureus CBD-635 at 100 ug/mL; format: functional, organism-based; procedure, shortened: as §1
[8] = tested on: Acinetobacter baumannii; experiment: Antibacterial activity against Acinetobacter baumannii USF-1403 at 100 ug/mL; format: functional, organism-based
Procedure, shortened: (§3)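 Broth microdilution per CLSI in undiluted Müller–Hinton broth. Compounds were dissolved in DMSO and diluted to a final 1% DMSO (v/v). Plates included medium-only and no-drug growth controls, plus methicillin, vancomycin, nisin, colistin and bacitracin. Triplicate runs.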

[9] = tested on: Acinetobacter baumannii; experiment: Antibacterial activity against Acinetobacter baumannii USF-1403 at 50 ug/mL; format: functional, organism-based; procedure, shortened: as §3
[10] = tested on: Acinetobacter baumannii; experiment: Antibacterial activity against Acinetobacter baumannii USF-1403 at 25 ug/mL; format: functional, organism-based; procedure, shortened: as §3
[11] = tested on: Enterococcus faecium; experiment: Antibacterial activity against vancomycin-resistant Enterococcus faecium USF-1449 at 50 ug/mL; format: functional, organism-based; procedure, shortened: as §1
[12] = tested on: Acinetobacter baumannii; experiment: Antibacterial activity against Acinetobacter baumannii USF-1403 at 35 ug/mL; format: functional, organism-based; procedure, shortened: as §3
[13] = tested on: Enterococcus faecium; experiment: Antibacterial activity against vancomycin-resistant Enterococcus faecium USF-1449 at 100 ug/mL; format: functional, organism-based; procedure, shortened: as §1
[14] = tested on: Staphylococcus aureus; experiment: Antibacterial activity against methicillin-resistant Staphylococcus aureus CBD-635 at 35 ug/mL; format: functional, organism-based; procedure, shortened: as §1
[15] = tested on: Pseudomonas aeruginosa; experiment: Antibacterial activity against Pseudomonas aeruginosa PA14 assessed as inhibition of biofilm formation at 4.8 uM after 3 days by Styo-9/propidium iodide staining based confocal laser scanning microscopy; format: functional, organism-based
[16] = tested on: Staphylococcus aureus; experiment: Antibacterial activity against methicillin-resistant Staphylococcus aureus SAP0017 clinical isolate assessed as inhibition of biofilm formation at 4.8 uM after 3 days by Styo-9/propidium iodide staining based confocal laser scanning microscopy; format: functional, organism-based
[17] = tested on: BJ; experiment: Cytotoxicity against human BJ cells assessed as reduction in cell viability at 150 uM after 48 to 72 hrs by Cell Titer-Glo Luminescent assay; format: cell-based
Procedure, shortened: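 BJ fibroblasts were seeded at 10,000 per well in EMEM with 10% FBS and incubated overnight at 37 °C, 5% CO2. Medium was then replaced with 2% FBS medium containing peptide (0.5–500 μM, final 1% DMSO). After 48 and 72 h, viability was read by CellTiter-Glo luminescence. Controls were 10 μM doxorubicin and 20% DMSO.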

[18] = tested on: Staphylococcus aureus; experiment: Antibacterial activity against methicillin-resistant Staphylococcus aureus SAP0017 clinical isolate assessed as eradication of mature biofilm formation at 4.8 uM after 24 hrs by Styo-9/propidium iodide staining based confocal laser scanning microscopy; format: functional, organism-based
[19] = tested on: Pseudomonas aeruginosa; experiment: Antibacterial activity against Pseudomonas aeruginosa PA14 assessed as eradication of mature biofilm formation at 4.8 uM after 24 hrs by Styo-9/propidium iodide staining based confocal laser scanning microscopy; format: functional, organism-based
[20] = Hemolytic activity in human erythrocytes at 155 uM after 1 hr; format: ADME, cell-based; details: erythrocyte
[21] = tested on: Enterococcus faecium; experiment: Antibacterial activity against vancomycin-resistant Enterococcus faecium USF-1449 at 25 ug/mL; format: functional, organism-based; procedure, shortened: as §1
[22] = tested on: Klebsiella pneumoniae; experiment: Antibacterial activity against carbapenem-resistant Klebsiella pneumoniae USF-1433 at 50 ug/mL; format: functional, organism-based; procedure, shortened: as §1
[23] = tested on: Enterococcus faecium; experiment: Antibacterial activity against vancomycin-resistant Enterococcus faecium USF-1449 at 35 ug/mL; format: functional, organism-based; procedure, shortened: as §1
[24] = tested on: Klebsiella pneumoniae; experiment: Antibacterial activity against carbapenem-resistant Klebsiella pneumoniae USF-1433 at 100 ug/mL; format: functional, organism-based; procedure, shortened: as §1
[25] = tested on: Pseudomonas aeruginosa; experiment: Antibacterial activity against Pseudomonas aeruginosa USF-1423 at 10 ug/mL; format: functional, organism-based; procedure, shortened: as §3
[26] = tested on: Pseudomonas aeruginosa; experiment: Antibacterial activity against Pseudomonas aeruginosa USF-1423 at 25 ug/mL; format: functional, organism-based; procedure, shortened: as §3
[27] = tested on: Enterobacter cloacae; experiment: Antibacterial activity against carbapenem-resistant Enterobacter cloacae USF-1454 at 100 ug/mL; format: functional, organism-based; procedure, shortened: as §1
[28] = tested on: Pseudomonas aeruginosa; experiment: Antibacterial activity against Pseudomonas aeruginosa USF-1423 at 100 ug/mL; format: functional, organism-based; procedure, shortened: as §3
[29] = tested on: Enterococcus faecium; experiment: Antibacterial activity against vancomycin-resistant Enterococcus faecium USF-1449 at 10 ug/mL; format: functional, organism-based; procedure, shortened: as §1
[30] = tested on: Pseudomonas aeruginosa; experiment: Antibacterial activity against Pseudomonas aeruginosa USF-1423 at 5 ug/mL; format: functional, organism-based; procedure, shortened: as §3
[31] = tested on: Acinetobacter baumannii; experiment: Antibacterial activity against Acinetobacter baumannii USF-1403 at 5 ug/mL; format: functional, organism-based; procedure, shortened: as §3
[32] = tested on: Acinetobacter baumannii; experiment: Antibacterial activity against Acinetobacter baumannii USF-1403 at 10 ug/mL; format: functional, organism-based; procedure, shortened: as §3
[33] = tested on: Enterobacter cloacae; experiment: Antibacterial activity against carbapenem-resistant Enterobacter cloacae USF-1454 at 50 ug/mL; format: functional, organism-based; procedure, shortened: as §1
[34] = tested on: Pseudomonas aeruginosa; experiment: Antibacterial activity against Pseudomonas aeruginosa USF-1423 at 50 ug/mL; format: functional, organism-based; procedure, shortened: as §3
[35] = tested on: Enterobacter cloacae; experiment: Antibacterial activity against carbapenem-resistant Enterobacter cloacae USF-1454 at 25 ug/mL; format: functional, organism-based; procedure, shortened: as §1
[36] = Hemolytic activity in human erythrocytes at 320 uM after 1 hr; format: ADME, cell-based; details: erythrocyte

Row | Molecule | Activity [1] | Activity [3] | Activity [7] | Activity [8] | Activity [11] | Activity [13] | Activity [14] | other results
1 | CN[C@@H](CC(C)C)C(=O)N[C@H]1C(=O)N[C@@H](CC(N)=O)C(=O)N[C@H]2C(=O)N[C@H]3C(=O)N[C@H](C(=O)N[C@@H](C(=O)O)c4cc(O)cc(O)c4-c4cc3ccc4O)[C@H](O)c3ccc(c(Cl)c3)Oc3cc2cc(c3O[C@H]2O[C@@H](CO)[C@H](O)[C@@H](O)[C@@H]2O[C@@H]2C[C@@](C)(N)[C@@H](O)[C@@H](C)O2)Oc2ccc(cc2Cl)[C@H]1O | Active | Active | Active | Active | – | – | – | Ratio [2]: 64; Ratio [4]: 64; Activity [5]: Active; Activity [6]: Active
2 | CC[C@@H](C)[C@H]1NC(=O)[C@H](CC(C)C)NC(=O)[C@@H](CCCCN)NC(=O)C(NC(=O)CCCCCCCCCCCNC(=N)N)CNC(=O)[C@@H](CCCCN)NC(=O)[C@@H](CC(N)=O)NC1=O (stereo partly drawn) | – | – | – | Active | Active | Active | – | Activity [9]: Active; Activity [10]: Active; Activity [12]: Active
3 | CC[C@@H](C)[C@H]1NC(=O)[C@H](Cc2ccccc2)NC(=O)[C@@H](CC(C)C)NC(=O)C(NC(=O)CCCCCCCCCCCNC(=N)N)CNC(=O)[C@@H](CCCNC(=N)N)NC(=O)[C@@H](CC(N)=O)NC1=O (stereo partly drawn) | Active | – | Active | – | – | – | Active | –
4 | CC[C@@H](C)[C@H]1NC(=O)[C@H](Cc2ccccc2)NC(=O)[C@@H](CC(C)C)NC(=O)C(NC(=O)CCCCCCCCCCCNC(=N)N)CNC(=O)[C@@H](CCCCN)NC(=O)[C@@H](CC(N)=O)NC1=O (stereo partly drawn) | Active | – | Active | – | – | – | Active | –
5 | O=C(O)c1cn(C2CC2)c2cc(N3CCNCC3)c(F)cc2c1=O [CIPROFLOXACIN] | – | – | – | – | – | – | – | Ratio [2]: 64; Ratio [4]: 64
6 | CC(C)C[C@@H]1NC(=O)[C@@H](Cc2c[nH]c3ccccc23)NC(=O)C(NC(=O)CCCCCCCCCCCNC(=N)N)CNC(=O)[C@@H](CCCNC(=N)N)NC(=O)[C@@H](CC(N)=O)NC(=O)[C@@H](Cc2c[nH]c3ccccc23)NC1=O (stereo partly drawn) | Active | Active | Active | – | – | – | Active | –
7 | CC(C)C[C@@H]1NC(=O)[C@@H](CC(C)C)NC(=O)C(NC(=O)CCCCCCCCCCCNC(=N)N)CNC(=O)[C@@H](CCCCN)NC(=O)[C@@H](CC(N)=O)NC(=O)[C@@H](Cc2ccccc2)NC1=O (stereo partly drawn) | Active | – | Active | – | – | – | Active | –
8 | CC(C)[C@@H]1NC(=O)[C@@H](C(C)C)NC(=O)[C@@H](NC(=O)CCCCCCCCCCCNC(=N)N)[C@@H](C)OC(=O)[C@@H](C)NC(=O)[C@@H](CC(N)=O)NC(=O)[C@@H]([C@@H](C)O)NC1=O ({Dodecanoyl(12-guanidino)}-T[dV]V[d(aThr)][dN][dA]; ester 1-C) | Active | Active | Active | Active | Active | – | – | inhibition [15]: Active; inhibition [16]: Active; Activity [17]: Toxic; Activity [18]: Active; Activity [19]: Active; Activity [5]: Active; Activity [20]: Toxic; Activity [21]: Active
9 | CC(C)C[C@@H]1NC(=O)[C@@H](CC(C)C)NC(=O)C(NC(=O)CCCCCCCCCCCNC(=N)N)CNC(=O)[C@@H](CCCNC(=N)N)NC(=O)[C@@H](CC(N)=O)NC(=O)[C@@H](CCCCN)NC1=O (stereo partly drawn) | Active | – | Active | Active | Active | Active | Active | Activity [9]: Active; Activity [22]: Active; Activity [10]: Active; Activity [23]: Active; Activity [12]: Active; Activity [24]: Active
10 | COLISTIN | – | – | Active | Active | Active | Active | – | Activity [9]: Active; Activity [25]: Active; Activity [26]: Active; Activity [10]: Active; Activity [27]: Active; Activity [28]: Active; Activity [29]: Active; Activity [24]: Active; Activity [30]: Active; Activity [31]: Active; Activity [32]: Active; Activity [33]: Active; Activity [21]: Active; Activity [34]: Active; Activity [35]: Active
11 | C[C@@H](O)[C@H]1NC(=O)[C@@H](CC(N)=O)NC(=O)[C@@H](CCCNC(=N)N)NC(=O)[C@H](Cc2c[nH]c3ccccc23)NC(=O)[C@@H](Cc2c[nH]c3ccccc23)NC(=O)C(NC(=O)CCCCCCCCCCCNC(=N)N)CNC1=O (stereo partly drawn) | Active | – | Active | – | – | – | Active | –
12 | CC(C)[C@@H]1NC(=O)[C@@H](C(C)C)NC(=O)C(NC(=O)CCCCCCCCCCCNC(=N)N)CNC(=O)[C@@H](C)NC(=O)[C@@H](CC(N)=O)NC(=O)[C@@H]([C@@H](C)O)NC1=O (stereo partly drawn) | – | Active | Active | Active | Active | Active | – | inhibition [15]: Active; inhibition [16]: Active; inhibition [18]: inactive; inhibition [19]: inactive; Activity [36]: Non-toxic
13 | CC(C)C[C@@H]1NC(=O)[C@@H](CC(C)C)NC(=O)C(NC(=O)CCCCCCCCCCCNC(=N)N)CNC(=O)[C@@H](CCCNC(=N)N)NC(=O)[C@@H](CC(N)=O)NC(=O)[C@@H](Cc2ccccc2)NC1=O (stereo partly drawn) | Active | – | Active | – | – | – | – | –
